Experiments:
[1] = system: XIAP-mediated RIPK2 ubiquitination; conditions: cited from earlier work
GST-BIR2-cIAP1 and RIPK2 = conditions: cited from earlier work
RAW264.7 macrophages [2] = conditions: cited from earlier work
U2OS/NOD2 cells = conditions: cited from earlier work
[3] = system: HEK293 cell line expressing hNOD2 and NFκB-SEAP reporter; assay: Human NOD2 signaling HEKBlue reporter assay; format: cell-based; conditions: read-out: RIPK2/NOD2 Cell Assay IC50, HEKBlue, 1 ng/mL L18-MDP, mean of two or three determinations ± standard deviation, NI: No inhibition up to 10 μM
Outline: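 Cells seeded at 7.5-15x10^3 per well; after 24–48 h switched to HEKBlue detection medium and given an 11-point dose range of test compound together with the stimulant. SEAP read as absorbance at 620 nm after 7–9 h. Media-only background subtracted; % inhibition relative to DMSO/L18-MDP controls; IC50 by non-linear regression.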

[4] = molecular target: Recombinant RIPK2 protein (Homo sapiens, UniProt O43353); assay: RIPK2 enzyme assay; format: biochemical; conditions: for selectivity for RIPK2 versus ALK2: ratio of ALK2 to RIPK2 kinase IC50
Outline: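 Started with solution of 100 μM ATP + 1 mg/ml RS repeat peptide, 2 h RT; ADP-Glo luminescence. IC50 by non-linear regression. ALK2: human enzyme, casein 1 mg/mL, γ-33ATP 10 μM, 10 nM–100 μM compound, 30 min, 33P-casein.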

RAW264.7 macrophages [5] = format: cell-based; conditions: at 1 μM; data not shown

Chain of Recombinant RIPK2 protein (O43353 whole entry): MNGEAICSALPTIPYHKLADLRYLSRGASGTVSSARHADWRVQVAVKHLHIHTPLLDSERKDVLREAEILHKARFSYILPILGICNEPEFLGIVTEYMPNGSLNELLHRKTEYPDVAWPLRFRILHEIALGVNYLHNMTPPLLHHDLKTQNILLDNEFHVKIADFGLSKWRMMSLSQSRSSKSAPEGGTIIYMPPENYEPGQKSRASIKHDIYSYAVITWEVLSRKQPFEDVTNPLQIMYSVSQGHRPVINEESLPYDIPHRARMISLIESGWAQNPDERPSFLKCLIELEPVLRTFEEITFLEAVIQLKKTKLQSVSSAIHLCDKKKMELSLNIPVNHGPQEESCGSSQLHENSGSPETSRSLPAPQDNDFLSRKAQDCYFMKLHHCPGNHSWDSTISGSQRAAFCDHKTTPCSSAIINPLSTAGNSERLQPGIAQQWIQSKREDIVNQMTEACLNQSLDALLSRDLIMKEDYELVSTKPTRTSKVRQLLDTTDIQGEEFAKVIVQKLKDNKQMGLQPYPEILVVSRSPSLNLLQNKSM

CCCS(=O)(=O)Nc1cc(-c2cc(-c3ccc(N4CCNCC4)cc3)cnc2N)cc(OC)c1OC [Compound 18p, N-(5-(2-Amino-5-(4-(piperazin-1-yl)phenyl)pyridin-3-yl)-2,3-dimethoxyphenyl)propane-1-sulfonamide]
XIAP-mediated RIPK2 ubiquitination [1]: blocked | interaction between GST-BIR2-cIAP1 and RIPK2 (GST-BIR2-cIAP1 and RIPK2): interfered | inhibition of L18-MDP-induced TNFα release (RAW264.7 macrophages [2]): efficient inhibition | inhibition of L18-MDP-induced CXCL8 production (U2OS/NOD2 cells): efficient inhibition

CCCS(=O)(=O)Nc1cc(-c2cc(-c3ccc(S(C)(=O)=O)cc3)cnc2N)ccc1OC [Compound 18ad, N-(5-(2-Amino-5-(4-(methylsulfonyl)phenyl)pyridin-3-yl)-2-methoxyphenyl)propane-1-sulfonamide]
IC50 [3]: > 10 µM

CCCS(=O)(=O)Nc1cc(-c2cc(-c3ccc(N4CCNCC4)cc3)cnc2N)cc(OCC)c1OC [Compound 18q, N-(5-(2-Amino-5-(4-(piperazin-1-yl)phenyl)pyridin-3-yl)-3-ethoxy-2-methoxyphenyl)propane-1-sulfonamide]
IC50 [3]: > 10 µM

CCCS(=O)(=O)Nc1cc(-c2cc(-c3ccccc3S(C)(=O)=O)cnc2N)ccc1OC [Compound 18ab, N-(5-(2-Amino-5-(2-(methylsulfonyl)phenyl)pyridin-3-yl)-2-methoxyphenyl)propane-1-sulfonamide]
IC50 [3]: > 10 µM

CCCS(=O)(=O)Nc1cc(-c2cc(-c3ccc(N4CCNCC4)cc3)cnc2N)ccc1OC [Compound 18m, N-(5-(2-Amino-5-(4-(piperazin-1-yl)phenyl)pyridin-3-yl)-2-methoxyphenyl)propane-1-sulfonamide]
IC50 [4]: 0.041 ± 0.019 µM | selectivity for RIPK2 versus ALK2 [4]: 86 fold

COc1cc(-c2cc(-c3ccc(N4CCNCC4)cc3)cnc2C)cc(OC)c1OC [Compound 9a, reference compound]
IC50 [3]: > 10 µM

CCCS(=O)(=O)Nc1cc(-c2cc(-c3ccc(N4CCNCC4)cc3)cnc2N)cc(F)c1OC [Compound 18t, N-(5-(2-Amino-5-(4-(piperazin-1-yl)phenyl)pyridin-3-yl)-3-fluoro-2-methoxyphenyl)propane-1-sulfonamide]
XIAP-mediated RIPK2 ubiquitination [1]: blocked | interaction between GST-BIR2-cIAP1 and RIPK2 (GST-BIR2-cIAP1 and RIPK2): interfered | inhibition of L18-MDP-induced TNFα release (RAW264.7 macrophages [2]): efficient inhibition | selectivity for RIPK2 versus ALK2 [4]: > 20 fold | inhibition of L18-MDP-induced CXCL8 production (U2OS/NOD2 cells): efficient inhibition | block of RIPK1 and RIPK3 dependent necroptosis (RAW264.7 macrophages [5]): did not block

CCCS(=O)(=O)Nc1cc(-c2cc(-c3ccc(N4CCNCC4)cc3)cnc2N)ccc1O [Compound 18n, N-(5-(2-Amino-5-(4-(piperazin-1-yl)phenyl)pyridin-3-yl)-2-hydroxyphenyl)propane-1-sulfonamide]
IC50 [3]: > 5 µM

From PMC7338260 (European journal of medicinal chemistry, 2020)
